High-throughput results as filed in PubChem BioAssay.
aDG glyco up: increases alpha dystroglycan glycosylation; AID 624168; activation, % at 10 µM; hit rate 0.22% among 360,000; Pro5-aDG cells, alpha-DG glycosylation AlphaScreen (IIH6); 0% Pro5, 100% B10-LARGE cell signal;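 active = activation of at least 8% versus controls, or a plate z-score of at least 8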;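 note: Pro5 are CHO cells carrying HIG-tagged alpha-DG that lacks glycosylation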
ADAM10 inh: inhibitors of human ADAM10. O14672. recombinant ADAM10, EDANS/DABCYL FRET peptide cleavage, 3 h. hit rate 0.62% among 370,000. inhibition, % at 7 µM;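 active = inhibition above a per-campaign cutoff equal to the mean of compounds falling between control-based bounds plus 3 SD, cut at about 20% in these data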;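 note: 0% = DMSO wells while the 100% control is not disclosed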
Target sequence (O14672 214-748 limits assumed): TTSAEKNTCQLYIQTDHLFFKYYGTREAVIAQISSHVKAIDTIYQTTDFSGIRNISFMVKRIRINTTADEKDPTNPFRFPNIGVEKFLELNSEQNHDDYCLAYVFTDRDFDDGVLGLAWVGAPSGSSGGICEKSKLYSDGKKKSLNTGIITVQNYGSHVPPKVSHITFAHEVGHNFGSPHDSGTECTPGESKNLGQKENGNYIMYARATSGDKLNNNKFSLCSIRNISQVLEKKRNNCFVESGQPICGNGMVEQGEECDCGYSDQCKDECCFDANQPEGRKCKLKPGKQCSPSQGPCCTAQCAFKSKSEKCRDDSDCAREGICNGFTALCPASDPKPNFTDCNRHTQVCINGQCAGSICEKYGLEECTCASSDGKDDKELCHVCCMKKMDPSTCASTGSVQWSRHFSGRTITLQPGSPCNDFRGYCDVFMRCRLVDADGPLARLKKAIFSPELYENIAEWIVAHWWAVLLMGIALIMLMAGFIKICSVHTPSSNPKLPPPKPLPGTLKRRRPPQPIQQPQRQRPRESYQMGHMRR
ADAM17 inh: inhibitors of human ADAM17; AID 720648; hit rate 0.83% among 370,000; inhibition, % at 6.95 µM; recombinant ADAM17, EDANS/DABCYL FRET peptide cleavage;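 active = inhibition above the mean of compounds lying between control limits plus 3 SD, set per campaign, cut at about 8.5% in these data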;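 note: 0% = DMSO-only wells as the low control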
V-ATPase pHluor: yeast V-ATPase proton transport regulation by pHLuorin | response, % at 10 µM | hit rate 0.37% among 350,000 | S. cerevisiae, pHLuorin cytosolic pH fluorescence; in the data active = response mostly above about 7.3%, no sharp cut-off; inactive = mostly below about 5.4%; note: actives read high
MPTP inh: inhibitors of mitochondrial permeability transition pore; isolated mouse mitochondria, Ca2+ swelling absorbance, 30 min; inhibition, % at 10 µM; hit rate 1.4% among 360,000;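 active = inhibition of 50% or more, scaled per plate between neutral and stimulator controls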;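 note: 0% = DMSO wells given calcium and 100% = 1 mM EGTA wells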
Hep lipid drop: hepatic lipid droplet formation modulation | AML12 mouse hepatocytes, oleate lipid droplets, BODIPY imaging | inhibition, % at 6.5 µM | hit rate 0.4% among 240,000 | AID 1656;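 active = lipid droplet intensity inhibited by at least 50%, with more than 500 cells counted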
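Assay system: AML12 hepatocytes (mouse); Probe or stimulus: oleic acid at 100 µM to induce lipid droplet formation; Dosing: compound at 6.5 µM only; Schedule: compound with oleate, overnight; Detection: fluorescence imaging, 20x objective, two fields per well; Measure: % inhibition of lipid droplet signal.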
ADAM10 ctr: inhibits human ADAM10 in ADAM17 exosite counter-screen. recombinant ADAM10, EDANS/DABCYL FRET peptide cleavage, 3 h. hit rate 47% among 2,900. shares compounds with ADAM17 inh. inhibition, % at 6.95 µM. AID 743256;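 active = mean inhibition over the triplicate runs exceeds the activity threshold set in the earlier primary screen, cut at about 20% in these data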;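 note: 0% = DMSO wells and 100% = marimastat wells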
ADAM17 confirm: confirmation of inhibitors of human ADAM17; AID 743257; inhibition, % at 6.95 µM; shares compounds with ADAM17 inh; hit rate 65% among 2,900; recombinant ADAM17, EDANS/DABCYL QFRET peptide cleavage;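 active = mean inhibition across replicates above the hit cutoff set in the primary screen, cut at about 8.5% in these data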;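 note: 0% = DMSO wells and 100% = marimastat wells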
Starred values were filed as active, the others as inactive. Shown are actives, neighbours in structure and some others; about 3.1% of the full set was active somewhere.

What do the screens show for `COc1ccc(OC)c(S(=O)(=O)N2CCCC(C(=O)N3CCN(Cc4ccccc4)CC3)C2)c1` (stereo unspecified)?
ADAM10 inh: -18; ADAM17 inh: -2

How did CCCCOC(=O)c1ccc(NC(C)=O)cc1 do in these assays?
aDG glyco up: 0; ADAM10 inh: -3; ADAM17 inh: -5; V-ATPase pHluor: 0; MPTP inh: 1

How did O=C(N/N=C/c1cn(-c2cccs2)nc1-c1ccccc1)c1ccccc1Br do in these assays?
aDG glyco up: 0; ADAM10 inh: 11; ADAM17 inh: 5; V-ATPase pHluor: -3; MPTP inh: 2; Hep lipid drop: 11

How did CCc1ccc(NC(=O)C2=CC(c3ccc(OC)cc3)=NS(=O)(=O)N2C)cc1 do in these assays?
aDG glyco up: 0; ADAM10 inh: 11; ADAM17 inh: 9.2*; V-ATPase pHluor: -2; MPTP inh: 2; Hep lipid drop: 2; ADAM10 ctr: 24*; ADAM17 confirm: 15*

How did O=C(O)c1cc2ccccc2cn1 do in these assays?
aDG glyco up: 0; ADAM10 inh: -9; ADAM17 inh: -2; V-ATPase pHluor: -5; MPTP inh: 0

What do the screens show for `Cc1cccc(C)c1NC(=O)C1(C)CSCC(=O)N1CCc1ccc(O)cc1` (stereo unspecified)?
aDG glyco up: 0; ADAM10 inh: 6; ADAM17 inh: 11*; MPTP inh: -1; ADAM10 ctr: -7; ADAM17 confirm: 1

How did COc1ccc(S[C@@H](CCN2CC[C@H](NC(=O)OCc3ccccc3)CCC2=O)c2ccccc2)cc1 do in these assays?
aDG glyco up: 1; ADAM10 inh: 13; ADAM17 inh: 5; V-ATPase pHluor: 0; MPTP inh: 0

How did CCC(=O)N1CCc2cc(Br)cc(S(=O)(=O)N(C)c3ccc(OC)cc3OC)c21 do in these assays?
aDG glyco up: 0; ADAM10 inh: 16; ADAM17 inh: 10*; V-ATPase pHluor: 4; MPTP inh: -2; Hep lipid drop: 1; ADAM10 ctr: 7; ADAM17 confirm: 0

What do the screens show for `CCN(CC)CCNc1cccc2sc3ccccc3c(=O)c12`?
aDG glyco up: 0; ADAM10 inh: -16; ADAM17 inh: 0; V-ATPase pHluor: 2; MPTP inh: 1

How did Clc1ccc(OCc2nc(-c3ccccn3)n[nH]2)cc1 do in these assays?
aDG glyco up: 1; ADAM10 inh: 7; ADAM17 inh: 9.4*; V-ATPase pHluor: 1; MPTP inh: 2; Hep lipid drop: -2; ADAM10 ctr: 5; ADAM17 confirm: 4

What do the screens show for `Cc1cc(CSc2ccc(Cl)cc2)ccc1N`?
aDG glyco up: 0; ADAM10 inh: 3; ADAM17 inh: 9.7*; V-ATPase pHluor: -1; MPTP inh: 0; ADAM10 ctr: 21*; ADAM17 confirm: 8

What do the screens show for `C=C(C)Cn1c(SCC(=O)N/N=C(\C)c2ccc(Br)cc2)nnc1-c1ccc(Br)cc1`?
ADAM10 inh: 4; ADAM17 inh: -2

How did O=C(NCCc1ccccc1)c1ccc(-c2ccccc2C(F)(F)F)o1 do in these assays?
ADAM10 inh: 1; ADAM17 inh: 3; Hep lipid drop: -3

Results for C=CCN1C[C@@H](COCc2ccccc2)Oc2cccc(F)c2S1(=O)=O ?
ADAM10 inh: 0; ADAM17 inh: -7
